The values that follow come from ChEMBL document CHEMBL2069190, “Identification of new γ-hydroxybutenolides that preferentially inhibit the activity of mPGES-1” (Bioorg Med Chem, 2012).

Calls of active or inactive are those of the source. The calls are words filed in the database; no cut-off is given here.

One may read the inhibition as how much of the control response was suppressed. Usually IC50 stands for the concentration at which inhibition is half-maximal.

The subject of data set [1] is A549. As to the kind of experiment: Antiinflammatory activity in human A549 cells assessed as inhibition of IL-1beta-induced mPGES1 expression at 10 uM treated 30 mins prior to IL-1beta challenge measured after 48 hrs by Western blot analysis relative to control. Format: functional, cell-based. Put shortly: (§1)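 A549 cells (DMEM high glucose, 10% heat-inactivated FCS, penicillin/streptomycin, 37 °C, 5% CO2) pre-incubated 30 min with compound or vehicle (DMSO, 0.3%), then IL-1b (2 ng/mL) added. After 48 h, cells lysed; mPGES-1 protein analysed by Western blot with b-actin as loading control. Bands semi-quantified by densitometry as % of uninhibited DMSO control, mean SD, n = 3.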
(In general: Immunoblotting shows a protein as a band on a membrane.)

A further data set concerns the target T1, Prostaglandin E synthase (Homo sapiens, UniProt O14684).
T1 sequence (O14684 whole entry): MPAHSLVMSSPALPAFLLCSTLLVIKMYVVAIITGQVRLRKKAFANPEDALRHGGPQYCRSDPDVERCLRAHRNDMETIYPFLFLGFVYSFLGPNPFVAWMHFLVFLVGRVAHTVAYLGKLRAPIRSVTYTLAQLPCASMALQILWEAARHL
Kind of data set: Inhibition of mPGES-1-mediated PGE2 formation in IL-1beta-stimulated human A549 cells preincubated for 10 mins measured after 1 min by RP-HPLC analysis. Format: cell-based. Put shortly:
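Microsomes from A549 cells treated 48 h with 1 ng/mL IL-1b, isolated by sonication and differential centrifugation (10,000×g 10 min, 174,000×g 1 h, 4 °C). Diluted in 0.1 M potassium phosphate pH 7.4 with 2.5 mM glutathione. Pre-incubated with compound or vehicle on ice, then 20 µM PGH2 added. PGE2 measured by RP-HPLC as % of DMSO control, mean S.E., n = 3–4.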

Data set [2] deals with T2, Prostaglandin G/H synthase 1 (Ovis aries) (UniProt P05979).
T2 sequence (whole entry): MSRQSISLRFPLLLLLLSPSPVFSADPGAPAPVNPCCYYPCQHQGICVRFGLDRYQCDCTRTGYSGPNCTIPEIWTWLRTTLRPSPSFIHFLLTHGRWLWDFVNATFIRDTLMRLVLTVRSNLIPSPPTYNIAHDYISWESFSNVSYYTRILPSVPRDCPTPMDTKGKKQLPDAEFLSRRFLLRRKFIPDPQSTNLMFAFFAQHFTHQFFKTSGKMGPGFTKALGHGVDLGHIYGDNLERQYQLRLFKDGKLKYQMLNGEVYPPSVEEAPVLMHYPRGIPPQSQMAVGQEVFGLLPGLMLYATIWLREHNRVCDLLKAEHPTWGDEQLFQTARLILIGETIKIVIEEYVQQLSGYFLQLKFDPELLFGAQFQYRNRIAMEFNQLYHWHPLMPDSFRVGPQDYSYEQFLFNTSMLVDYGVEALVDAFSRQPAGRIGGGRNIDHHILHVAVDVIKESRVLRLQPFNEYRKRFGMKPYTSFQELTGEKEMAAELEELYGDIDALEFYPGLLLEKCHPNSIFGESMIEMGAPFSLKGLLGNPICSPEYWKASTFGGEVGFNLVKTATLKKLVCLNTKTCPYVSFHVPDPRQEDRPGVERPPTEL
Kind of data set: Inhibition of ovine COX1 at 10 uM preincubated for 5 mins measured after 5 mins.

For data set [3], the target named is T3, Prostaglandin G/H synthase 2 (Homo sapiens) (UniProt P35354).
T3 sequence (whole entry): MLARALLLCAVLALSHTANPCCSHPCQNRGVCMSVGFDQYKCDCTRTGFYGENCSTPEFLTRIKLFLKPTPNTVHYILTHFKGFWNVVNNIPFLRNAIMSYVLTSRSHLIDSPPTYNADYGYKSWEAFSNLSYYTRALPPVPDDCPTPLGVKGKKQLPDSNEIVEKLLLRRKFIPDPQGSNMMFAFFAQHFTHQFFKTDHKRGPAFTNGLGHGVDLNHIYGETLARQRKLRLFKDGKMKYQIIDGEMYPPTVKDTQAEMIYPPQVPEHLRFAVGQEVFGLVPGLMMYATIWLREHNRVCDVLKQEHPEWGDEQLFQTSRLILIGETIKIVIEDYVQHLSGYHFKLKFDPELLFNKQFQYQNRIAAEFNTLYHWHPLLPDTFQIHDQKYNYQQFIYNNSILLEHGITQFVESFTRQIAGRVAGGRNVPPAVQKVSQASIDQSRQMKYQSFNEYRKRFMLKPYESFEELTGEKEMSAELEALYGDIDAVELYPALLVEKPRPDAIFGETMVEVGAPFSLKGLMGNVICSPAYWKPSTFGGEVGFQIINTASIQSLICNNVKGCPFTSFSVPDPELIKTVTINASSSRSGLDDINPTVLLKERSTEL
Kind of data set: Inhibition of human COX2 at 10 uM preincubated for 5 mins measured after 5 mins.

In data set [4] the target is T4, Polyunsaturated fatty acid 5-lipoxygenase (Homo sapiens) (UniProt P09917).
T4 sequence (whole entry): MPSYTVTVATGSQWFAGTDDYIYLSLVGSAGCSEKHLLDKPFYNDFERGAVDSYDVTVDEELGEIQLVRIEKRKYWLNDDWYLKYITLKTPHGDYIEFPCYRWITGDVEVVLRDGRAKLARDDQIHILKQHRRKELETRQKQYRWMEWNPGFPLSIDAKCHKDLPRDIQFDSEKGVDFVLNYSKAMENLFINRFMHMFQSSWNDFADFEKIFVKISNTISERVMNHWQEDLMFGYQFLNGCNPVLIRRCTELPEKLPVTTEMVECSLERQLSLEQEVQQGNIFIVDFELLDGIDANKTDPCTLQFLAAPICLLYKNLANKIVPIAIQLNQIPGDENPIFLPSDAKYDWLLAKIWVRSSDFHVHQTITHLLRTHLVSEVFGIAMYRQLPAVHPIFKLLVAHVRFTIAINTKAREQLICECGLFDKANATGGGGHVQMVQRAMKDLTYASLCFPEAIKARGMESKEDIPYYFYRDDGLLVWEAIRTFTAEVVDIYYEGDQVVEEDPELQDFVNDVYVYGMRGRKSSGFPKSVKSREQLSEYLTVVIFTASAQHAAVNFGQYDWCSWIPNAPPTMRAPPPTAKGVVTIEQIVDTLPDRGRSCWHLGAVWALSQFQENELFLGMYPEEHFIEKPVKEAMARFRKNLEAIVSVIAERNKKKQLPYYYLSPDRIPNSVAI
As to the kind of experiment: Inhibition of 5-lipoxygenase in A23187-stimulated human PMNL assessed as inhibition of 15-H(p)ETE formation preincubated 15 mins by RP-HPLC analysis.

The target in data set [5] is T5, Polyunsaturated fatty acid lipoxygenase ALOX15 (Homo sapiens) (UniProt P16050).
T5 sequence (whole entry): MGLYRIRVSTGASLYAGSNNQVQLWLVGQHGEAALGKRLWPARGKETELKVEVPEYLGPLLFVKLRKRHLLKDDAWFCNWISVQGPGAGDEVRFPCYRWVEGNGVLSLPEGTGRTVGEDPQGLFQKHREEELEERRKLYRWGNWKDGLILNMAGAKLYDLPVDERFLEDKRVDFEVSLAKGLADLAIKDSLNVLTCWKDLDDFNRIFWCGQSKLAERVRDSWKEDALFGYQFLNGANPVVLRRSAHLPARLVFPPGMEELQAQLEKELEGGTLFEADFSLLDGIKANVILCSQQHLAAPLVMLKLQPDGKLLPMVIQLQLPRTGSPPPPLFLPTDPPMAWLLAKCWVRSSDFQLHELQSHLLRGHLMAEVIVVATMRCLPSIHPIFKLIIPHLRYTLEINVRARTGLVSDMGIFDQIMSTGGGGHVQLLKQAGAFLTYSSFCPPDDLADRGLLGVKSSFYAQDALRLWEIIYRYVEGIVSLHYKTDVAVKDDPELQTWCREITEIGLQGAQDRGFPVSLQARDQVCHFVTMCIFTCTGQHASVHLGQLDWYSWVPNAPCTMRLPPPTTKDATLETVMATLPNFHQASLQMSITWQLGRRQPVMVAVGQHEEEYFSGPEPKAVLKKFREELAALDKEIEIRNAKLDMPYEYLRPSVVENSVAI
Kind of data set: Inhibition of 15-lipoxygenase in A23187-stimulated human PMNL assessed as inhibition of 15-H(p)ETE formation preincubated 15 mins by RP-HPLC analysis.

A short description of data set [6]: Inhibition of His-tagged human recombinant cPLA2alpha expressed in baculovirus infected insect sf9 cells assessed as inhibition of arachidonic acid formation after 1 hr by RP-HPLC analysis.
Data set [7] can be described thus: Cytotoxicity against mouse […] cells at 10 uM after 24 hrs by MTT assay.
Data set [8] can be described thus: Cytotoxicity against human primary monocytes at 10 uM after 24 hrs by MTT assay. The conditions noted are these: monocyte. Background: Tetrazolium dyes change colour on reduction, which living cells bring about.
For data set [9], the target named is T6, Polyunsaturated fatty acid lipoxygenase ALOX12 (Homo sapiens) (UniProt P18054).
T6 sequence (whole entry): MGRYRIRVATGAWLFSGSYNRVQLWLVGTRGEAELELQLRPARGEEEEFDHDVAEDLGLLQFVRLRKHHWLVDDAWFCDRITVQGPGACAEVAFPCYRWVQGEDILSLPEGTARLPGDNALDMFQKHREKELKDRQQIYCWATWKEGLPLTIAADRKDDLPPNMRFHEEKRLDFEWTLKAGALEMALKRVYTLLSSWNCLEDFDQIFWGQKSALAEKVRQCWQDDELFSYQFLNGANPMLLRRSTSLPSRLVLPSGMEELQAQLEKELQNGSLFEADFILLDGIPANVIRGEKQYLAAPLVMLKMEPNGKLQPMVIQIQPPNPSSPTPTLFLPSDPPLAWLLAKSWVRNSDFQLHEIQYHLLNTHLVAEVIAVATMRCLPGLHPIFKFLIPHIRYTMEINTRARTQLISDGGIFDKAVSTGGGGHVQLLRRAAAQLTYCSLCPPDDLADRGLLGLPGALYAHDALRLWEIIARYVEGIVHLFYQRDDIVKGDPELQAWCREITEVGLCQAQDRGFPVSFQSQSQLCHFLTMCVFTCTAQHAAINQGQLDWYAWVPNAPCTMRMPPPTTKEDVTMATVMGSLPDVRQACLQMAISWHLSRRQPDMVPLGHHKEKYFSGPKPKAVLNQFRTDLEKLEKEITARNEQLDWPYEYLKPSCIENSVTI
Kind of data set: Inhibition of 12-lipoxygenase in A23187-stimulated human platelets assessed as reduction of 12(S)-H(P)ETE formation preincubated 15 mins by RP-HPLC analysis.

Data set [10] has as its system A549. Kind of data set: Antiinflammatory activity in human A549 cells assessed as inhibition of IL-1beta-induced mPGES1 expression at 1 uM treated 30 mins prior to IL-1beta challenge measured after 48 hrs by Western blot analysis relative to control. Format: functional, cell-based. The gist of the method: as §1

For the compound `O=C1OC(O)C(c2ccc(C(=O)NCc3ccccc3)cc2)=C1Br` (stereo not drawn), in the data set with A549 [1], the inhibition entry was “inactive”. Moreover, at Prostaglandin E synthase, the half-maximal inhibitory concentration (IC50) was found to be 5.6 µM.
Consider `O=C1OC(O)C(c2ccc(C(=O)N3CCCCC3)cc2)=C1Br` (stereo not drawn), for which, in the data set on A549 [1], the inhibition result is “inactive”.
For `O=C1OC(O)C(c2ccc(C(=O)N3CCCC3)cc2)=C1Br` (stereo not drawn), the inhibition entry in the data set on A549 [1] is “inactive”.
For the compound `O=C1OC(O)C(c2cccc(C(=O)N3CCCC3)c2)=C1Br` (stereo not drawn), the inhibition entry in the data set with A549 [1] was “inactive”.
Still for that read-out and setting: then `O=C1OC(O)C(c2ccc(C(=O)N3CCOCC3)cc2)=C1Br` (stereo not drawn), with “inactive”.
Take `O=C1OC(O)C(c2ccc(C(=O)N3CCNCC3)cc2)=C1Br` (stereo not drawn): in the data set on A549 [1], the inhibition entry is “inactive”.
Consider `O=C1OC(O)C(c2cccc(C(=O)N3CCCCC3)c2)=C1Br` (stereo not drawn), for which, in the data set with A549 [1], the inhibition entry was “inactive”.
Regarding `O=C1OC(O)C(c2cccc(C(=O)N3CCOCC3)c2)=C1Br` (stereo not drawn), in the data set on A549 [1], the inhibition entry is “inactive”.
On the same count and under the same terms, then `O=C1OC(O)C(c2cccc(C(=O)Nc3ccccc3)c2)=C1Br` (stereo not drawn), with “inactive”.
At Prostaglandin E synthase, `O=C1OC(O)C(c2cc3ccccc3s2)=C1Br` (stereo not drawn) registered an IC50 greater than 10 µM.
Consider `O=C1OC(O)C(c2ccc(C(=O)Nc3ccccc3)cc2)=C1Br` (stereo not drawn), for which the inhibition result (in the data set with A549 [1]; in data set [2]; in [3]; in [5]; in [6]; in data set [9]) was “inactive” each time. For the same compound, the midpoint of inhibition against Prostaglandin E synthase, the IC50, lay at 0.9 µM. Further, the inhibition in data set [4] came out at 22%. The Activity entry in data set [7] and in [8] was “Non-toxic” in each case.
Take `C[C@@H]1C[C@H]2[C@@H]3CCC4=CC(=O)C=C[C@]4(C)[C@@]3(F)[C@@H](O)C[C@]2(C)[C@@]1(O)C(=O)CO`: the inhibition entry in the data set on A549 [10] is “Active”.
On to `O=C1OC(O)C(c2cccc(C(=O)NCc3ccccc3)c2)=C1Br` (stereo not drawn), for which the inhibition result with A549 [1] is “inactive”.
